Assay outcomes: PubChem, Broad Institute
PAX8 inh HTS = PAX8 transcriptional activity inhibition; RMG-I TPO-luciferase reporter, SteadyGlo, 24 h; inhibition, % at 12.6 µM; 1.2% of 360,000 active; AID 652154;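 active means mean replicate inhibition at least 60% with every replicate also reaching 60%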;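 further: luciferase light reporting Pax8 driven TPO promoter activity; plate controls were median of neutral control wells for no effect and mitoxantrone controls for full effect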
FGF22 binding = shifts melting point of recombinant human FGF22; Q9HCT0; recombinant FGF22 thermal shift, SYPRO orange fluorescence; percent of sucrose octasulfate shift, DMSO zero; activity (Tm shift, normalised), % at 9.99 µM; 1.5% of 340,000 active; AID 651658;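 active means mean Tm shift, scaled 0 neutral to 100 positive control, at about 1.3% or above, every replicate too, limit read from the data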
Target sequence (Q9HCT0 whole entry, looked up): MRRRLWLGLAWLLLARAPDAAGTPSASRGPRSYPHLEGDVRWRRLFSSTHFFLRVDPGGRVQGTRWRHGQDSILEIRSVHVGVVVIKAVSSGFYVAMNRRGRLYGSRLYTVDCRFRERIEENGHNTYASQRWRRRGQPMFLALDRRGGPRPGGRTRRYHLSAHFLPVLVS
PGC1a acetyl inh = lowers PGC1a acetylation signal in U2OS cells; AlphaScreen anti-acetyl-lysine; with virally co-expressed GCN5 acetyltransferase; inhibition, % at 15.6 µM; 0.17% of 350,000 active; AID 651687;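 active means every replicate shows inhibition of at least 40%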;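 further: 0% = neutral control wells and 100% = positive control wells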
FN deposit inh = fibronectin deposition inhibition | inhibition, % at 12.6 µM | AH1F fibroblasts, Alexa488-fibronectin deposition fluorescence, overnight | 0.086% of 350,000 active;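 active means mean inhibition across replicates of 30% or more, regardless of how many single replicates reach that level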;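 further: positive control wells lacked labelled fibronectin entirely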
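test system = AH1F fibroblasts assembling fluorescent fibronectin matrix | quantity = 10000 AH1F cells per well | buffer or medium = DMEM plus 2% serum, read in PBS | doses = single dose, pinned | incubation = 1 h cell attachment, overnight exposure to compound and label | detection = fluorescence at 485 nm excitation, 525 nm emission | read-out basis = inhibition from reduced deposited-fibronectin fluorescence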
Env fusion inh = inhibitors of HIV Env-mediated cell fusion; HeLa-JRFL Env/CEM21 cell fusion, luciferase; inhibition, % at 12.3 µM; 1.1% of 360,000 active;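 active means mean replicate inhibition score of at least 50 and every replicate individually at or above 50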;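 further: 0% = plate neutral controls and 100% = maraviroc near 300 nM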
EWS-Fli block = EWS/Fli transcriptional activity inhibition | 0.67% of 350,000 active | inhibition, % at 12.6 µM | A673 NR0B1-luciferase reporter, viability-normalised | AID 651661;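 active means mean inhibition of at least 50% after viability correction, with every replicate also passing that limit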;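 further: firefly luciferase signal divided by Alamar Blue viability fluorescence both relative to DMSO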
Numbers without * were called inactive; ? = inconclusive; nt = no result shown; [ ] = another dose, or the depositor's remark. Rows were chosen to be rich in hits. Some 3.1% of all compounds tested hit in one or more screens of this group.

SMILES	PAX8 inh HTS	FGF22 binding	PGC1a acetyl inh	FN deposit inh	Env fusion inh	EWS-Fli block
COc1ccc(CCNC(=O)/C=C/c2ccc3ccccc3n2)cc1OC	77*	0	5	1	-16	19
Cc1ccc(S(=O)(=O)Nc2ccc3c(c2)CC(=O)N([C@@H](C)CO)C[C@@H](C)[C@H](CN(C)Cc2ccc(C(F)(F)F)cc2)O3)cc1	63*	nt	-2	nt	39[16.7 µM]	33
CCc1cc2c(nc1CC)CCCN2S(=O)(=O)c1ccccc1C	-16	42	nt	4	?	4
C/C(Cl)=C\Cn1c(O)c(N=NC(N)=S)c2ccccc21	3	43	-2	-8	22	57*
CC(C)OCCCn1c(=S)[nH]c2ccc(N3CCOCC3)cc2c1=O	nt	nt	-3	nt	72*	nt
C[C@@H]1CN([C@H](C)CO)C(=O)c2cc(-c3cccnc3)cnc2O[C@@H]1CN(C)C(=O)C1CCCCC1	nt	nt	-1	nt	-22[16.7 µM]	-6
Cc1sc2nc3c(SC(C)C(=O)O)cc(C(=O)c4ccccc4O)cn3c(=O)c2c1C (stereo unspecified)	nt	nt	nt	-2	-7	nt
CCN(C)c1cc2c(c3c1ccn3C)C1CCC2C1 (stereo unspecified)	33	1	-1	-11	nt	-5
CC(C)OP(=O)(c1ccc(N(C)C)cc1)C(O)c1ccc(C(C)C)cc1 (stereo unspecified)	-13	0	nt	-8	74*	2
CN(Cc1cc(Cl)cc(Cl)c1)CC(C(=O)c1ccccc1)c1ccccc1 (stereo unspecified)	79*	0	17	0	2	6
O=C(CN1CCOCC1)Nc1ccc(OC(F)(F)F)cc1	-18	0	nt	2	-12	-8
C[C@H]1[C@@H]2C[C@@]3(O[C@H](c4ccccn4)N=C3C[C@@H]1c1ccccc1)N(Cc1ccncc1)C2=O	-18	48*	nt	4	-24	-16
C[C@H]1CN([C@@H](C)CO)C(=O)Cc2cc(NC(=O)CCN3CCOCC3)ccc2O[C@H]1CN(C)Cc1ccc(-c2ccccc2)cc1	nt	0	5	nt	6[16.7 µM]	-13
O=C(C[C@H]1C[C@@H]2c3cc(NC(=O)Nc4ccc(F)cc4)ccc3O[C@@H]2[C@@H](CO)O1)NCC1CC1	10	-1	5	-1	95*[16.7 µM]	3
N#C[C@H]1[C@@H](c2ccccc2)[C@H](CO)N1C(=O)Cc1ccccc1	-1	0	1	-3	15[16.7 µM]	-12
C[C@@H]1CN([C@@H](C)CO)C(=O)Cc2cc(NC(=O)Nc3ccc(C(F)(F)F)cc3)ccc2O[C@H]1CN(C)S(=O)(=O)c1cn(C)cn1	15	-1	16	-2	22[16.7 µM]	5
C[C@H](CO)N1C[C@H](C)[C@@H](CN(C)CC2CCCCC2)Oc2c(NC(=O)CCCCCC(=O)Nc3ccccc3N)cccc2C1=O	81*	nt	-14	6	nt	nt
COc1ccccc1/C=C/C1(C(=O)NC2CCCC2)CC(=O)N1c1ccc(F)cc1 (stereo unspecified)	nt	nt	0	nt	131*	nt
COCCOC(=O)N1C(=O)[C@@]2(c3cc(C#CCCO)ccc31)[C@H](C(=O)N1CCN(c3ncccn3)CC1)[C@H]1C(=O)O[C@H](c3ccccc3)[C@H](c3ccccc3)N1[C@@H]2c1ccccc1OCCO	nt	0	-7	nt	-12[16.7 µM]	-6
N/C(=N\OC(=O)c1ccc([N+](=O)[O-])cc1)c1cccnc1	-3	0	-1	-6	-29	-15
CC1(C(=O)O)CCCN1C(=O)c1ccccc1OC(F)(F)F (stereo unspecified)	73*	0	-16	1	-4	-12
CO[C@@H]1CN(C)C(=O)c2cc(NC(C)=O)ccc2OC[C@H](C)N(Cc2ccc(F)cc2)C[C@@H]1C	nt	0	4	-14	nt	-10
CN1c2ccc(-c3ccc(F)cc3)cc2[C@H]2[C@H](CCN2S(=O)(=O)c2ccc(F)cc2)[C@@H]1CO	41	0	11	-51	nt	55*
O=C1CNC[C@H]2[C@@H](c3ccc(C#CC4CCCC4)cc3)[C@@H](CO)N12	-11	nt	-9	-4	nt	8
CCN(Cc1nc2cc(Cl)ccc2c(=O)[nH]1)C(=O)c1cc(C2CC2)nn1-c1ccccc1	14	0	nt	1	86*	-1
COc1ccccc1-n1c(-c2ccccc2)c[n+]2c1CCc1ccccc1-2	88*	0	-19	-3	41	26
CCN(C[C@H]1N[C@@](C)(C(=O)OC)[C@H]2C(=O)N(Cc3ccccc3)C(=O)[C@@H]12)C(=O)Nc1ccc(Cl)cc1	-6	nt	nt	8	64*	9
CN(C)C(=O)c1ccc(-c2ccc3c(c2)[C@@H]2[C@@H](CCN2S(=O)(=O)c2cn(C)cn2)[C@@H](CO)N3)cc1	-7	0	-10	-3	nt	-18
